What all share (type): cell-based
Assay [1] addresses T1, 3-keto-steroid reductase/17-beta-hydroxysteroid dehydrogenase 7 (Homo sapiens, UniProt P56937).
T1 sequence (P56937 whole entry): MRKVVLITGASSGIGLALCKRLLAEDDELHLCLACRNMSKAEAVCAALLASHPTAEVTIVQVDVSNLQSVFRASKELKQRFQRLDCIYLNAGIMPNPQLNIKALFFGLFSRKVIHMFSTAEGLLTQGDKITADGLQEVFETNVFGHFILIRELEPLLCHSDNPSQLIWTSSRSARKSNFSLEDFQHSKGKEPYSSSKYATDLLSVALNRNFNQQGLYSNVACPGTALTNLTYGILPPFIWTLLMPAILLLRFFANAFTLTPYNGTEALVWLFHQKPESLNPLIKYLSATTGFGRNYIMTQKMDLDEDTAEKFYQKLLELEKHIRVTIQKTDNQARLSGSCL
In words: Inhibition of human 17beta-HSD7 expressed in HEK293 cells assessed as inhibition of reduction of [14C]estrone into [14C]estradiol after 7 hrs. Summed up: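 Intact HEK-293 cells stably overexpressing h17β-HSD7 were plated at 500 000 cells/well in MEM/10% FCS at 37 °C. Fresh medium received 15 000 cpm (~150 nM, below Km) [4-14C]-estrone plus ethanolic inhibitor for 7 h. Steroids were extracted with diethyl ether. Screening used two inhibitor concentrations in duplicate or triplicate and is reported as % inhibition of E1→E2.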

The target of assay [2] is T2, 3-keto-steroid reductase/17-beta-hydroxysteroid dehydrogenase 7 (Homo sapiens) (UniProt P56937).
T2 sequence (whole entry): T1 sequence (P56937 whole entry)
In words: Inhibition of human 17beta-HSD7 expressed in HEK293 cells assessed as inhibition of reduction of [14C]dihydrotestosterone into [14C]5alpha-androstane-3beta,17beta-diol at 3 uM after 18 hrs. Summed up:
(§1)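 Intact HEK-293 cells stably overexpressing h17β-HSD7 (pCMV-neo, G-418 selected) were plated at 500 000 cells/well in MEM with 10% fetal calf serum at 37 °C. Fresh medium received 15 000 cpm (~150 nM) [4-14C]-DHT plus ethanolic inhibitor, and cells were incubated 18 h. Steroids were extracted twice with diethyl ether. Assays were done in duplicate.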

For assay [3], the target named is T2, 3-keto-steroid reductase/17-beta-hydroxysteroid dehydrogenase 7 (Homo sapiens). In words: Inhibition of human 17beta-HSD7 expressed in HEK293 cells assessed as inhibition of reduction of [14C]dihydrotestosterone into [14C]5alpha-androstane-3beta,17beta-diol at 0.3 uM after 18 hrs. A digest of the protocol:
as §1

Another assay relates to HEK293. In words: Inhibition of human 17beta-HSD5 expressed in HEK293 cells assessed as inhibition of conversion of [14C]4-androstene-3,17-dione to [14C]testosterone at 0.3 uM after 20 hrs. Summed up: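 Intact HEK-293 cells stably transfected with pCMV-neo-h17β-HSD5 were plated at 500 000 cells/well. They were incubated with 15 000 cpm [4-14C]-Δ4-dione and inhibitor in ethanol (0.3 or 3 μM) for 20 h at 37 °C, 5% CO2, in triplicate. Steroids were then extracted, separated and quantified.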

Assay [4] deals with T3, 17-beta-hydroxysteroid dehydrogenase type 1 (Homo sapiens) (UniProt P14061).
T3 sequence (whole entry): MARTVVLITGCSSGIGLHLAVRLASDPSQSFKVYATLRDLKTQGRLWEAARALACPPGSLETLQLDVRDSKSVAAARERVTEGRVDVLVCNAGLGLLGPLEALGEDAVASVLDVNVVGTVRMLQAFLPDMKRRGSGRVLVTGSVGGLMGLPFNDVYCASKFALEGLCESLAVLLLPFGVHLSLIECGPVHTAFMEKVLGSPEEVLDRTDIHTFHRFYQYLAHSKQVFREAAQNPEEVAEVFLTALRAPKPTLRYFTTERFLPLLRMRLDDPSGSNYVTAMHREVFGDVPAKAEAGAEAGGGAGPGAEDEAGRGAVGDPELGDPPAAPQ
In words: Inhibition of human 17beta-HSD1 expressed in HEK293 cells assessed as inhibition of reduction of [14C]estrone into [14C]estradiol at 0.1 uM. A digest of the protocol: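 Enzyme source: sonicated HEK-293 cells transfected with the h17β-HSD1 gene. Inhibitor was dissolved in ethanol and tested at final concentrations of 0.1 and 1 μM. The [14C]-E1 to [14C]-E2 assay was run as in an earlier report.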

For assay [5], the target named is T4, 3-oxo-5-alpha-steroid 4-dehydrogenase 1 (Homo sapiens) (UniProt P18405).
T4 sequence (whole entry): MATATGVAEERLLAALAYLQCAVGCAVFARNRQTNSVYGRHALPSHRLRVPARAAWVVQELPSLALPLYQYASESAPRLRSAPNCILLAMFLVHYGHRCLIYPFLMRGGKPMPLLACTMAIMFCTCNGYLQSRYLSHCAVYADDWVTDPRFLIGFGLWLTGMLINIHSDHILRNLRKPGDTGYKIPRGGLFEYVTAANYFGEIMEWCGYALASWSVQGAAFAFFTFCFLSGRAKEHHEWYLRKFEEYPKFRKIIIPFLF
In words: Inhibition of human 5alpha reductase 1 expressed in HEK293 cells assessed as inhibition of conversion of [14C]4-androstene-3,17-dione to [14C]5R-androstane-3,17-dione at 0.3 uM after 1 hr. Summed up:
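Intact HEK-293 cells transfected with pCMV-neo-h5α-reductase type 1 or type 2 were plated at 500 000 cells/well at 37 °C. They were incubated with 15 000 cpm [14C]-Δ4-dione and inhibitor (final 0.3 or 3 μM), in duplicate, for 1 h (type 1) or 3 h (type 2). Steroids were extracted and separated by TLC (toluene/EtOAc 4:1). Radioactivity gave % transformation and % inhibition.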

Usually IC50 stands for the point on the concentration scale where inhibition reaches its midpoint. Broadly, the inhibition is the drop in the measured response relative to a control, in per cent.

Active and inactive are the calls of the source. The calls are words filed in the database; no cut-off is given here.

In the case of `CCCCCCCCCCN(C=O)C1CC[C@H]2[C@@H]3CC[C@H]4N(C)C(=O)CC[C@]4(C)[C@H]3CC[C@]12C` (stereo partly drawn), the IC50 in assay [1] was 195 nM. The inhibition in assay [2] stood at 69%; in assay [3] it was 49%.
Regarding `CN1C(=O)CC[C@]2(C)[C@H]3CC[C@@]4(C)[C@@H](CC[C@@]45CCC(C)(C)C(=O)O5)[C@@H]3CC[C@@H]12`, the inhibition with HEK293 was determined as 90%; in assay [2], 69%. The inhibition result in assay [4] is “inactive”. For the same molecule, the inhibition result in assay [5] was “Active”. In assay [1], the 50% inhibitory concentration (IC50) was 116 nM.

These data come from ChEMBL document CHEMBL1154295, “Potent and selective steroidal inhibitors of 17beta-hydroxysteroid dehydrogenase type 7, an enzyme that catalyzes the reduction of the key hormones estrone and dihydrotestosterone” (J Med Chem, 2009).
